# From ChEMBL document CHEMBL1795330, “Dual IGF-1R/SRC inhibitors based on a N'-aroyl-2-(1H-indol-3-yl)-2-oxoacetohydrazide structure” (Eur J Med Chem, 2011)
# Legend:
# [1] = target: Insulin-like growth factor 1 receptor (Homo sapiens, UniProt P08069); assay: Inhibition of IGF-1R assessed as incorporation of p33 using [gammaP33]-ATP by microplate scintillation counting
# How it was run: (§1)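 Compound added in 10% DMSO. Incubated 80 min at 30 °C, stopped with 2% phosphoric acid, washed with 0.9% NaCl, 33P incorporation counted by scintillation. Activity normalised to no-enzyme and no-inhibitor controls; plates repeated if Z′ < 0.4.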
# [2] = target: Proto-oncogene tyrosine-protein kinase Src (Homo sapiens, UniProt P12931); assay: Inhibition of SRC assessed as incorporation of p33 using [gammaP33]-ATP by microplate scintillation counting; how it was run: as §1
# Proto-oncogene tyrosine-protein kinase Src, sequence (P12931 2-536 limits assumed): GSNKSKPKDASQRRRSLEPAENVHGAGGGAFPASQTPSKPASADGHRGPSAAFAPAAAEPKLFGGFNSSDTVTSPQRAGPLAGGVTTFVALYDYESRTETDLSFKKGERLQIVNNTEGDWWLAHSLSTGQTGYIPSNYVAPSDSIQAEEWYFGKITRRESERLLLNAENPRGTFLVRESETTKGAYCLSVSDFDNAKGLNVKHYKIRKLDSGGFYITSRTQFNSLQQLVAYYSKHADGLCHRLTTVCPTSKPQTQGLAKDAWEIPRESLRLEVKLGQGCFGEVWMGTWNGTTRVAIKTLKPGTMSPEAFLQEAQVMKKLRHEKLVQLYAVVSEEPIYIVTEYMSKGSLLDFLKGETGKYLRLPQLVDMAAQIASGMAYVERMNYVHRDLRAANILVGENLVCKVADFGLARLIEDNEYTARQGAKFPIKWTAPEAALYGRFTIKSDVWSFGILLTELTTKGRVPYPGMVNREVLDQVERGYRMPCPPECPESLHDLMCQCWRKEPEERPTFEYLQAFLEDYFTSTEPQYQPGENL
# [3] = target: Hepatocyte growth factor receptor (Homo sapiens, UniProt P08581); assay: Inhibition of c-MET assessed as incorporation of p33 using [gammaP33]-ATP by microplate scintillation counting; how it was run: as §1
# Hepatocyte growth factor receptor, sequence (P08581 whole entry): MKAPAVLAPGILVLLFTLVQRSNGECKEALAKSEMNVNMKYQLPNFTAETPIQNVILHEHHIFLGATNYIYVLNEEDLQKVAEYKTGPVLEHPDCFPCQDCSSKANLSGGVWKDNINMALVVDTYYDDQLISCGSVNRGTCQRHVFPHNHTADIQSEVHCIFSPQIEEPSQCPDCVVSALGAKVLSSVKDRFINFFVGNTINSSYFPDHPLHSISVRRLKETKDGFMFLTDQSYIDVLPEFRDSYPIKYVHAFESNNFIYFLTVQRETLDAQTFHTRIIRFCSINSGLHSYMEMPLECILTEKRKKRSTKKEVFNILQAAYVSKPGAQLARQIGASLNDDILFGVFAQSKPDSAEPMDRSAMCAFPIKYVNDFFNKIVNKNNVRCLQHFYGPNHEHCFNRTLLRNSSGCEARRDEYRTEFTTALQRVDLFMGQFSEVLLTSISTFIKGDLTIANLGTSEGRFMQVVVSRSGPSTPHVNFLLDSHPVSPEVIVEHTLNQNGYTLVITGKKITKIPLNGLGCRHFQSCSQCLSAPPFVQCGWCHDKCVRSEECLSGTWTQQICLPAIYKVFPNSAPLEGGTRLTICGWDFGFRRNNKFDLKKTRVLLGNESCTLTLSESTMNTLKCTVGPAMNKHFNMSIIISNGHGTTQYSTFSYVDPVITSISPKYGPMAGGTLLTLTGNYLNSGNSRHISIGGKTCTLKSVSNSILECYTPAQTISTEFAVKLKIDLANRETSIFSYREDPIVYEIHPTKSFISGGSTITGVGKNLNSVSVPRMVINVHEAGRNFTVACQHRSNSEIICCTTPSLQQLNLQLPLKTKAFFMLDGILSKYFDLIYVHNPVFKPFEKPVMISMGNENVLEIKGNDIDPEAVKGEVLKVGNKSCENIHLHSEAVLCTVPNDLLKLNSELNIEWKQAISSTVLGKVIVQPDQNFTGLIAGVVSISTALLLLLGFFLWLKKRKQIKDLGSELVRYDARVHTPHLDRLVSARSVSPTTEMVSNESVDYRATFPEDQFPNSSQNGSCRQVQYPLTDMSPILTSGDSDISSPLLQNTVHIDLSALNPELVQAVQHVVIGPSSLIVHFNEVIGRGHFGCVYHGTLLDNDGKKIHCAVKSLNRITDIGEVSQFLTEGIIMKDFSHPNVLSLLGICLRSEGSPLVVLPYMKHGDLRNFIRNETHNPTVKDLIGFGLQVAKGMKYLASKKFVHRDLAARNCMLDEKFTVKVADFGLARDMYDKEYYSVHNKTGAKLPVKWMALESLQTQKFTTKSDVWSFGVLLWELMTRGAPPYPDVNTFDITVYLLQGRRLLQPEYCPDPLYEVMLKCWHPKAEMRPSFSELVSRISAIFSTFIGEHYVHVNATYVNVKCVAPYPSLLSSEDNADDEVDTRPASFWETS
# [4] = system: NCI-H522; assay: Antiproliferative activity against human NCI-H522 at 10 uM after 48 hrs by sulforhodamine B assay relative to control; assay type: functional; conditions: NCI-H522, 48 h
# How it was run: (§2)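 NCI cell-line screen: cells plated at 5000–40,000/well in medium with 5% foetal bovine serum and 2 mM L-glutamine, preincubated 24 h at 37 °C, 5% CO2. Time-zero plates fixed with TCA at drug addition. Compound from DMSO stock added; 48 h exposure. Cells fixed in situ with cold TCA, stained with 0.4% sulforhodamine B in 1% acetic acid, absorbance 515 nm; growth expressed relative to untreated controls (100%).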
# [5] = system: OVCAR-8; assay: Antiproliferative activity against human OVCAR8 at 10 uM after 48 hrs by sulforhodamine B assay relative to control; assay type: functional; conditions: OVCAR-8, 48 h; how it was run: as §2
# [6] = system: A549; assay: Antiproliferative activity against human A549 cells at 10 uM after 48 hrs by sulforhodamine B assay relative to control; assay type: functional; conditions: A549, 48 h; how it was run: as §2
# Insulin-like growth factor 1 receptor, sequence (P08069 31-736 limits assumed): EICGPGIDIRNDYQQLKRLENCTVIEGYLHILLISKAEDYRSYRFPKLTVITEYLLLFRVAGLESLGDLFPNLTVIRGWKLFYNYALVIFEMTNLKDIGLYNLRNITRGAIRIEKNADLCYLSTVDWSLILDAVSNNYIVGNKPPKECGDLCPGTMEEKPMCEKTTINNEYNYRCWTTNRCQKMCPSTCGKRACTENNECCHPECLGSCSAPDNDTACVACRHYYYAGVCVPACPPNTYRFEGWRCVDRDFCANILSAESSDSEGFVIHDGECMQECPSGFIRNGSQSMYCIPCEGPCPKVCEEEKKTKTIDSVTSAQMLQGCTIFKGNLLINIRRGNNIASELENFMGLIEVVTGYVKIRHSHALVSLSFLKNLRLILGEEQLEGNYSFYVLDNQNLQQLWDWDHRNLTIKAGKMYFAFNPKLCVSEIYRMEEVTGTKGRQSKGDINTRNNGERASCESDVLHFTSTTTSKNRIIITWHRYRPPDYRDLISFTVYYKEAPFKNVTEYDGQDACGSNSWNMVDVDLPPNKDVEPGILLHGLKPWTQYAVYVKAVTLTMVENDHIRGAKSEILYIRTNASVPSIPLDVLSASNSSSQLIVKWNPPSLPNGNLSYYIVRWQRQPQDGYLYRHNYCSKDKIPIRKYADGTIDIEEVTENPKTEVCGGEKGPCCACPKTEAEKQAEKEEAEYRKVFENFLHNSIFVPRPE
# Insulin-like growth factor 1 receptor, sequence (P08069 741-1367 limits assumed): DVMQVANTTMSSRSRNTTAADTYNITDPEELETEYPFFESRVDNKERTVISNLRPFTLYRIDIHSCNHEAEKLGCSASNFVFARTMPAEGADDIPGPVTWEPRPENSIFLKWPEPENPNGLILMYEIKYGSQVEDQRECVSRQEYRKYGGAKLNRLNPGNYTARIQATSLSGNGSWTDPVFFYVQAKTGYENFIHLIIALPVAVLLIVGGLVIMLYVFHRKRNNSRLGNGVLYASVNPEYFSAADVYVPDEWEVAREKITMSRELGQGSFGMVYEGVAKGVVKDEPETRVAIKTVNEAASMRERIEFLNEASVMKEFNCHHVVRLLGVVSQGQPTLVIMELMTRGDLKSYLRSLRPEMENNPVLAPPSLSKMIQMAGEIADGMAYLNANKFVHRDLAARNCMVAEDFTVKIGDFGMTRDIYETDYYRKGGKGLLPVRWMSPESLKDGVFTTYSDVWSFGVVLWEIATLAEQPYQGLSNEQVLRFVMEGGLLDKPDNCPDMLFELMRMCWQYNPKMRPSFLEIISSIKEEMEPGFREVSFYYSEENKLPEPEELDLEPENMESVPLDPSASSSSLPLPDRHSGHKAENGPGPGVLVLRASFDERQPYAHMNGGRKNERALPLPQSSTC
smiles,measurement,setting,value
CC(C)(C)c1ccc(C(=O)NNC(=O)C(=O)c2c[nH]c3ccccc23)cc1,IC50,[1],4.4 µM
same,IC50,[2],5.9 µM
same,IC50,[3],36 µM
O=C(NNC(=O)c1ccc(-c2ccccc2COc2cccc(C(F)(F)F)c2)cc1)C(=O)c1c[nH]c2ccccc12,IC50,[1],0.81 µM
same,IC50,[2],0.62 µM
same,IC50,[3],5.2 µM
O=C(NNc1ccc(I)cc1)C(=O)c1c[nH]c2ccccc12,IC50,[1],> 100 µM
same,IC50,[3],> 100 µM
O=C(NCc1ccccc1)C(=O)c1c[nH]c2ccccc12,IC50,[1],> 100 µM
same,IC50,[3],> 100 µM
Cc1ccc(CCNC(=O)C(=O)c2c[nH]c3ccccc23)cc1,IC50,[1],52 µM
same,IC50,[3],> 100 µM
O=C(NNC(=O)c1ccc(Cl)cc1)C(=O)c1c[nH]c2ccccc12,IC50,[1],16 µM
same,IC50,[3],48 µM
O=C(NNC(=O)c1ccc(C(F)(F)F)cc1)C(=O)c1c[nH]c2ccccc12,IC50,[1],4.1 µM
same,IC50,[2],1.3 µM
same,IC50,[3],49 µM
O=C(NNc1ccccc1)C(=O)c1c[nH]c2ccccc12,IC50,[1],> 100 µM
same,IC50,[3],> 100 µM
O=C(NCc1cccc(Cl)c1)C(=O)c1c[nH]c2ccccc12,IC50,[1],> 100 µM
same,IC50,[3],> 100 µM
O=C(NNc1ccc(Br)cc1)C(=O)c1c[nH]c2ccccc12,IC50,[1],> 100 µM
same,IC50,[3],> 100 µM
O=C(NCCc1cccc(Cl)c1)C(=O)c1c[nH]c2ccccc12,IC50,[1],> 100 µM
same,IC50,[3],> 100 µM
Cc1ccc(CNC(=O)C(=O)c2c[nH]c3ccccc23)cc1,IC50,[1],63 µM
same,IC50,[3],> 100 µM
O=C(NNC(=O)c1ccc(I)cc1)C(=O)c1c[nH]c2ccccc12,IC50,[1],4 µM
same,IC50,[2],4.5 µM
same,IC50,[3],14 µM
COCCc1ccc(OCc2cccc(-c3ccc(C(=O)NNC(=O)C(=O)c4c[nH]c5ccccc45)cc3)c2)cc1,IC50,[1],0.68 µM
same,IC50,[2],0.38 µM
same,IC50,[3],8.8 µM
CS(=O)(=O)NCc1cccc(-c2ccc(C(=O)NNC(=O)C(=O)c3c[nH]c4ccccc34)cc2)c1,IC50,[1],3.3 µM
same,IC50,[2],2.8 µM
same,IC50,[3],27 µM
O=C(NNC(=O)c1ccccc1F)C(=O)c1c[nH]c2ccccc12,IC50,[1],91 µM
same,IC50,[2],96 µM
same,IC50,[3],91 µM
Cc1nc(-c2ccc(C(=O)NNC(=O)C(=O)c3c[nH]c4ccccc34)cc2)no1,IC50,[1],12 µM
same,IC50,[2],22 µM
same,IC50,[3],95 µM
O=C(NNC(=O)c1ccc(-c2ccccc2OCc2ccc(F)cc2)cc1)C(=O)c1c[nH]c2ccccc12,IC50,[1],4.9 µM
same,IC50,[2],1.9 µM
same,IC50,[3],13 µM
O=C(NNC(=O)c1ccc([N+](=O)[O-])cc1)C(=O)c1c[nH]c2ccccc12,IC50,[1],> 100 µM
same,IC50,[3],69 µM
Cc1cncc(Oc2ccc(C(=O)NNC(=O)C(=O)c3c[nH]c4ccccc34)cc2)n1,IC50,[1],31 µM
same,IC50,[2],40 µM
same,IC50,[3],> 100 µM
Cc1ccc(C(=O)NNC(=O)C(=O)c2c[nH]c3ccccc23)cc1,IC50,[1],82 µM
same,IC50,[3],95 µM
O=C(NNC(=O)c1ccccc1)C(=O)c1c[nH]c2ccccc12,IC50,[1],> 100 µM
same,IC50,[3],> 100 µM
O=C(NCc1ccc(Cl)cc1)C(=O)c1c[nH]c2ccccc12,IC50,[1],> 100 µM
same,IC50,[3],> 100 µM
COc1ccc(CCNC(=O)C(=O)c2c[nH]c3ccccc23)cc1OC,IC50,[1],> 100 µM
same,IC50,[3],> 100 µM
COc1ccc(C(=O)NNC(=O)C(=O)c2c[nH]c3ccccc23)cc1,IC50,[1],54 µM
same,IC50,[3],96 µM
Cc1cc(C(C)(C)C)ccc1OCc1cccc(-c2ccc(C(=O)NNC(=O)C(=O)c3c[nH]c4ccccc34)cc2)c1,"growth, % of control at 10 µM",[4],-7.7%
same,"growth, % of control at 10 µM",[5],-9.59%
same,IC50,[1],0.67 µM
same,"growth, % of control at 10 µM",[6],7.38%
same,IC50,[2],0.52 µM
same,IC50,[3],4.1 µM
O=C(NCCc1ccc(Cl)cc1)C(=O)c1c[nH]c2ccccc12,IC50,[1],> 100 µM
same,IC50,[3],> 100 µM
Cc1ccc(C)n1-c1ccc(C(=O)NNC(=O)C(=O)c2c[nH]c3ccccc23)cc1,IC50,[1],4.9 µM
same,IC50,[2],3.6 µM
same,IC50,[3],16 µM
O=C(NNc1ccc(Cl)cc1)C(=O)c1c[nH]c2ccccc12,IC50,[1],> 100 µM
same,IC50,[3],> 100 µM
O=C(NNC(=O)c1ccc(-c2cccc(COc3cccc(C(F)(F)F)c3)c2)cc1)C(=O)c1c[nH]c2ccccc12,IC50,[1],0.99 µM
same,IC50,[2],0.72 µM
same,IC50,[3],7.6 µM
